Bioassay records (PubChem BioAssay)
In the library only some 2.5% were active in any assay of this set; here they are far more common.
DENV2 CPE: inhibitors of DENV2 cytopathic effect, primary screen, cell-based, plate reader, single concentration. DENV2-infected cells, cytopathic effect rescue. CPE inhibition, % at 9.99 µM. 350,000 tested, 1.7% active; in the data active = CPE inhibition above about 20%, passing the limit was not always enough; tested in BHK-21 cells;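 note: 0% = median of neutral control wells and 100% = median of positive control wells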
ERAP1 HTS inh: human ERAP1 aminopeptidase inhibitors, primary screen, biochemical, single point, plate reader; Endoplasmic reticulum aminopeptidase 1 (Homo sapiens), Q9NZ08; recombinant ERAP1, Leu-AMC fluorescence, 60 min; inhibition, % at 10.7 µM; 340,000 tested, 0.15% active;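 active = mean replicate inhibition of at least 30%, or all replicates individually reaching that 30% level; inactive = mean below 30% and not every replicate reaching it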;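 note: 0% = neutral control wells and 100% = L-leucinethiol positive control wells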
SIRT5 inh: SIRT5 desuccinylase inhibitors, primary screen, biochemical, fluorescence imaging, single point, set 5. NAD-dependent protein deacylase sirtuin-5, mitochondrial (Homo sapiens), Q9NXA8. Purified SirT5, succinyl-peptide AMC, trypsin-coupled fluorescence. inhibition, % at 15 µM. 330,000 tested, 1.1% active. AID 652115, 2013; in the data active = inhibition above about 15%
E-selectin induc: E-selectin induction in HUVECs, primary screen, imaging, HUVEC, immunofluorescence imaging, single point | P16581 | activation, % at 7.58 µM | 260,000 tested, 0.37% active | AID 686992, 2013 | normalized: neutral wells 0, TNF-alpha wells 100;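 active = mean E-selectin-positive cell signal at least 10% of the positive control, reached in at least 60% of replicates, without over 20% cell loss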
Target sequence (P16581 whole entry, looked up): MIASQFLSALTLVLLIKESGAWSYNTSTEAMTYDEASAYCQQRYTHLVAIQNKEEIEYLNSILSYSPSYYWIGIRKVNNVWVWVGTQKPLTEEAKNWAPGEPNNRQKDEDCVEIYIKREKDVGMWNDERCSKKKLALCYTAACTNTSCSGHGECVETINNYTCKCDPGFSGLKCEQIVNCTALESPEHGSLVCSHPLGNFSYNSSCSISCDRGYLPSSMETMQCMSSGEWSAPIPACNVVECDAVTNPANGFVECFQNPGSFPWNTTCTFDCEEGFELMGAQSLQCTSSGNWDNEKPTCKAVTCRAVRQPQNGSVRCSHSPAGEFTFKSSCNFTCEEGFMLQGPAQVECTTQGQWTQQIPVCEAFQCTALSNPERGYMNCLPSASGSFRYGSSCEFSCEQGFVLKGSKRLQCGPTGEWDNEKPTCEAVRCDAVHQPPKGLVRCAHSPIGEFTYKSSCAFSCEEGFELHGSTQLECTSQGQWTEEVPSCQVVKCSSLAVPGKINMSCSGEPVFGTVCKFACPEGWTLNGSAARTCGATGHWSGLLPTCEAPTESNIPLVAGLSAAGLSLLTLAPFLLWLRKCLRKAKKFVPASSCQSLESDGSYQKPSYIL
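Test system: HUVEC | Signal: Immunofluorescence imaging | Read-out: Percent E-selectin-positive cells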
PglD DTNB: C. jejuni PglD acetyltransferase inhibitors, primary screen, biochemical, DTNB colorimetric, single point; purified PglD enzyme, DTNB colorimetric CoA detection; 360,000 tested, 0.098% active; UDP-N-acetylbacillosamine N-acetyltransferase PglD (Campylobacter jejuni); inhibition, % at 12.5 µM; in the data active = inhibition above about 16%, passing the limit was not always enough
The depositor's hits bear a star; ? = inconclusive; . = no result given.

SMILES | DENV2 CPE | ERAP1 HTS inh | SIRT5 inh | E-selectin induc | PglD DTNB
COCC(=O)N1CCCCN2[C@@H](CO)[C@@H](c3ccc(-c4ccc(C)cc4)cc3)[C@@H]2C1 | 66* | -2 | 3 | 0 | 5
N/C(=N\OC(=O)Nc1ccccc1)c1cccc(C(F)(F)F)c1 | -2 | -1 | -2 | . | 0
COc1ccc(CC(=O)c2ccc(O)cc2O)cc1 | 76* | -1 | 2 | . | 3
O=C(CN1CCOCC1)NCC[C@@H]1CC[C@H](NC(=O)Cc2ccccn2)[C@@H](CO)O1 | 23* | 0 | 0 | 0 | 3
C[C@H]1CN([C@@H](C)CO)C(=O)c2cccc(NC(=O)Nc3ccc4c(c3)OCO4)c2O[C@H]1CN(C)S(C)(=O)=O | 6 | -2 | 0 | 1 | 1
COc1ccc(S(=O)(=O)Nc2ccc3c(c2)C(=O)N([C@H](C)CO)C[C@H](C)[C@@H](CN(C)Cc2ccc4c(c2)OCO4)OCCCC[C@@H](C)O3)cc1 | 23* | -1 | 1 | 0 | 1
COc1ccc(-n2nnnc2SCC(=O)NC2CCS(=O)(=O)C2)cc1 (stereo not drawn) | -1 | -5 | -5 | 0 | -2
COC(=O)C1=C(C)N(Cc2ccccc2)C(=NCCN2CCOCC2)N[C@H]1CCc1ccccc1 | 44* | 6 | . | 0 | 2
Cc1cccc2c1CC(C)(C)N=C2C1=C(O)CCCC1=O | . | . | . | . | -12
C[C@@H]1CN([C@@H](C)CO)C(=O)Cc2cc(NC(=O)Nc3ccccc3)ccc2O[C@H]1CN(C)C | -7 | -1 | . | -5 | -3
COc1ccc(CN(C)C(C)C(=O)Nc2ccc(S(=O)(=O)N3CCOCC3)cc2)c(OC)c1 (stereo not drawn) | 1 | -2 | 17* | 6 | .
COc1ccc2c(c1)/C(=C/c1cc(OC)c(OC)c(OC)c1)C(=O)N2 | 29* | 3 | -1 | 0 | .
COc1ccc2c3c([nH]c2c1)[C@@H](CO)N(C(=O)C1CCCCC1)CC31CCN(Cc2nccs2)CC1 | 5 | 2 | 2 | 1 | .
C[C@@H](C(=O)NC1CCN(Cc2ccccc2)CC1)N1C(=O)N2CCc3c([nH]c4ccccc34)[C@@]2(C)C1=O | ? | . | . | . | 1
COc1ccc(C(=O)Nc2ccc(Nc3ccccc3)cc2)cc1Br | 6 | 0 | -1 | 17 | .
CN(C)CCCNC(=O)C[C@H]1CC[C@@H]2[C@@H](COc3ccc(NC(=O)c4cccc(F)c4)cc3C(=O)N2C)O1 | 42* | 0 | -1 | 0 | 4
Cc1cc(/C(N)=N/OC(=O)Nc2cccc(C(F)(F)F)c2)no1 | 0 | . | . | 67* | 2
O=C(O)c1cccc2c1C(=O)c1ccc(Cl)cc1S2(=O)=O | -1 | 3 | -2 | 0 | 1
CCN(CC)CCCN=Cc1c(O)n(-c2cccc(C)c2)c(=O)c2ccccc12 | 7 | -2 | 1 | 2 | 0
COCCNc1nc(NCc2cnc(C)cn2)c2sccc2n1 | -13 | 2 | 17* | 2 | 2
Cc1ccc(S(=O)(=O)Nc2cccc3c2O[C@@H](CN(C)S(=O)(=O)c2ccc(Cl)cc2)[C@@H](C)CN([C@H](C)CO)C3=O)cc1 | -2 | 1 | 9 | 0 | .
Cc1noc(C)c1S(=O)(=O)Nc1ccc2c(c1)C(=O)N([C@H](C)CO)C[C@H](C)[C@@H](CN(C)Cc1ccccc1)O2 | 2 | 3 | -4 | 0 | -2
CCCc1c(C(=O)N/N=C/c2ccoc2)nnn1-c1nonc1N | 21* | 11 | -3 | 0 | 1
C[C@H]1CN([C@@H](C)CO)S(=O)(=O)c2ccc(C3=CCCC3)cc2O[C@H]1CN(C)C(=O)C1CCC1 | 21* | 0 | 4 | 0 | 4
CNC[C@@H]1OCc2cnnn2CCCC(=O)N([C@@H](C)CO)C[C@@H]1C | . | . | . | 0 | .
